In ChEMBL document CHEMBL4732181, “Pyrazolo[3,4-d]pyrimidine-based dual EGFR T790M/HER2 inhibitors: Design, synthesis, structure-activity relationship and biological activity as potential antitumor and anticonvulsant agents” (Eur J Med Chem, 2021):

Tests used:
WI-38 = assay: Cytotoxicity against human WI-38 cells assessed as reduction in cell viability after 48 hrs by MTT assay; format: cell-based; conditions: WI-38, 48 h
Procedure, shortened: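 Cells from ATCC grown in DMEM with 10% FBS, insulin and 1% penicillin-streptomycin. Plated at 1.2-1.8 × 10,000 cells/well for 24 h, then exposed to compounds in DMSO vehicle for 48 h. MTT 0.5 mg/ml added for 2 h; absorbance read at 570 nm. Experiments run in triplicate.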

Mus musculus [1] = assay: Anticonvulsant activity against mouse model of LiCa/pilocarpine-induced status epilepticus assessed as mean power frequency at 20 mg/kg, po for 10 days by EEG method relative to control; format: functional; conditions: time 10 day
Procedure, shortened: (§1)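 Male mice (20-30 g), five per group, dosed orally once daily for 10 days. Status epilepticus was then induced with LiCa (3 mEq/kg i.p.), atropine sulfate (1 mg/kg i.p.) 30 min before pilocarpine, and pilocarpine HCl (300 mg/kg i.p.) 2 h after LiCa. Normal controls received oral distilled water. Comparators were untreated SE, phenytoin and lamotrigine. One-way ANOVA with Tukey post-hoc; mean ± SD.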

Mus musculus [2] = assay: Anticonvulsant activity against mouse model of LiCa/pilocarpine-induced status epilepticus assessed as spectral edge frequency at 20 mg/kg, po for 10 days by EEG method relative to control; format: functional; conditions: time 10 day; procedure, shortened: as §1
Mus musculus [3] = assay: Anticonvulsant activity against mouse model of LiCa/pilocarpine-induced status epilepticus assessed as total power at 20 mg/kg, po for 10 days by EEG method relative to control; format: functional; conditions: time 10 day; procedure, shortened: as §1
Mus musculus [4] = assay: Anticonvulsant activity against mouse model of LiCa/pilocarpine-induced status epilepticus assessed as amplitude at 20 mg/kg, po for 10 days by EEG method relative to control; format: functional; conditions: time 10 day; procedure, shortened: as §1
Mus musculus [5] = assay: Anticonvulsant activity against mouse model of LiCa/pilocarpine-induced status epilepticus assessed as amplitude density at 20 mg/kg, po for 10 days by EEG method relative to control; format: functional; conditions: time 10 day; procedure, shortened: as §1
Mus musculus [6] = assay: Anticonvulsant activity against mouse model of LiCa/pilocarpine-induced status epilepticus assessed as power pV2 at 20 mg/kg, po for 10 days by EEG method relative to control; format: functional; conditions: time 10 day; procedure, shortened: as §1
Mus musculus [7] = assay: Anticonvulsant activity against mouse model of LiCa/pilocarpine-induced status epilepticus assessed as total power density at 20 mg/kg, po for 10 days by EEG method relative to control; format: functional; conditions: time 10 day; procedure, shortened: as §1
Mus musculus [8] = assay: Anticonvulsant activity against mouse model of LiCa/pilocarpine-induced status epilepticus assessed as delta at 20 mg/kg, po for 10 days by EEG method relative to control; format: functional; conditions: time 10 day; procedure, shortened: as §1
Mus musculus [9] = assay: Anticonvulsant activity against mouse model of LiCa/pilocarpine-induced status epilepticus assessed as theta at 20 mg/kg, po for 10 days by EEG method relative to control; format: functional; conditions: time 10 day; procedure, shortened: as §1
Mus musculus [10] = assay: Anticonvulsant activity against mouse model of LiCa/pilocarpine-induced status epilepticus assessed as alpha at 20 mg/kg, po for 10 days by EEG method relative to control; format: functional; conditions: time 10 day; procedure, shortened: as §1
Mus musculus [11] = assay: Anticonvulsant activity against mouse model of LiCa/pilocarpine-induced status epilepticus assessed as MDA level in brain at 20 mg/kg, po for 10 days by calorimetric method relative to control; format: functional; conditions: time 10 day; procedure, shortened: as §1
Mus musculus [12] = assay: Anticonvulsant activity against mouse model of LiCa/pilocarpine-induced status epilepticus assessed as GSH level in brain at 20 mg/kg, po for 10 days by calorimetric method relative to control; format: functional; conditions: time 10 day; procedure, shortened: as §1
Mus musculus [13] = assay: Anticonvulsant activity against mouse model of LiCa/pilocarpine-induced status epilepticus assessed as GABA level in brain at 20 mg/kg, po for 10 days by ELISA relative to control; format: functional; conditions: time 10 day; procedure, shortened: as §1
Mus musculus [14] = assay: Anticonvulsant activity against mouse model of LiCa/pilocarpine-induced status epilepticus assessed as Glutamate level in brain at 20 mg/kg, po for 10 days by ELISA relative to control; format: functional; conditions: time 10 day; procedure, shortened: as §1

| SMILES | IC50 (WI-38) [nM] | Activity (Mus musculus [1]) [%] | Activity (Mus musculus [2]) [%] | Activity (Mus musculus [3]) [%] | Activity (Mus musculus [4]) [%] | Activity (Mus musculus [5]) [%] | Activity (Mus musculus [6]) [%] | Activity (Mus musculus [7]) [%] | Activity (Mus musculus [8]) [%] | Activity (Mus musculus [9]) [%] | Activity (Mus musculus [10]) [%] | Activity (Mus musculus [11]) [%] | Activity (Mus musculus [12]) [%] | Activity (Mus musculus [13]) [%] | Activity (Mus musculus [14]) [%] |
| --- | --- | --- | --- | --- | --- | --- | --- | --- | --- | --- | --- | --- | --- | --- | --- |
| Cc1nn(-c2ccccc2)c2nc(C(=O)N3NC(=O)/C(=C/c4ccc(Cl)cc4)N=C3c3ccc(Cl)cc3)[nH]c(=O)c12 | 19.3 | -37.61 | -21.45 | 37.32 | 89.78 | 54.1 | 225.84 | 233.86 | 313.77 | 41.15 | 4.62 | -63.24 | 144.08 | 74.49 | -57.79 |
| Cc1ccc(C2=N/C(=C\c3ccccc3)C(=O)NN2C(=O)c2nc3c(c(C)nn3-c3ccccc3)c(=O)[nH]2)cc1 | 24.5 | -37.93 | -22.26 | 15.45 | 62.22 | 36.17 | 143.79 | 210.16 | 241.85 | 32.01 | 9.13 | -66.18 | 173.91 | 59.73 | -72.91 |
| COc1ccc(/C=C2/N=C(c3ccc(C)cc3)N(C(=O)Cc3nc4c(c(C)nn4-c4ccccc4)c(=O)[nH]3)NC2=O)cc1 | 18.6 | -33 | -26.44 | 33.82 | 80.44 | 82.98 | 218.96 | 264.63 | 362.78 | 27.12 | 0.71 | -69.49 | 50.67 | 71.88 | -50.42 |
| Cc1nn(-c2ccccc2)c2nc(C(=O)N3NC(=O)/C(=C/c4ccccc4)N=C3c3ccc(Cl)cc3)[nH]c(=O)c12 | 55 | -22.83 | -13.59 | 10.2 | 54.67 | 76.29 | 133.56 | 200.5 | 254.07 | 16.08 | 27.21 | -55.28 | 80.37 | 89.37 | -39.91 |
| Cc1nn(-c2ccccc2)c2nc(CC(=O)N3NC(=O)/C(=C\c4ccc(Cl)cc4)N=C3c3ccc(Cl)cc3)[nH]c(=O)c12 | 12.9 | -25.05 | -13.39 | 0.58 | 45.78 | 69.3 | 126.51 | 181.99 | 239.87 | 54.18 | 35.86 | -60.61 | 146.06 | 82.22 | -58.56 |
| Cc1ccc(C2=N/C(=C/c3ccccc3)C(=O)NN2C(=O)Cc2nc3c(c(C)nn3-c3ccccc3)c(=O)[nH]2)cc1 | 85.6 | -46.23 | -29 | 23.32 | 90.67 | 110.33 | 243.46 | 302.31 | 366.41 | 11.83 | -5.99 | -69.74 | 188.85 | 91.22 | -82.89 |
| Cc1nn(-c2ccccc2)c2nc(CC(=O)N3NC(=O)/C(=C\c4ccc(Cl)cc4)N=C3c3ccccc3)[nH]c(=O)c12 | 111 | -44.11 | -28.09 | 23.03 | 82.67 | 63.22 | 204.36 | 248.78 | 327.42 | 20.33 | 0.12 | -74.39 | 170 | 80.61 | -76.98 |
| O=C1NC(=O)C(c2ccccc2)(c2ccccc2)N1 [PHENYTOIN] |  | -58.54 | -38.74 | 51.6 | 158.67 | 175.08 | 332.89 | 381.63 | 485.9 | 19.76 | -14.82 | -56.88 | 156.39 | 92.87 | -81.35 |
| COc1ccc(/C=C2/N=C(c3ccccc3)N(C(=O)Cc3nc4c(c(C)nn4-c4ccccc4)c(=O)[nH]3)NC2=O)cc1 | 17.2 | -39.36 | -21.87 | 16.62 | 66.22 | 47.72 | 167.62 | 215.63 | 266.63 | 24.43 | 2.55 | -66.91 | 136.46 | 104.31 | -75.98 |
| CS(=O)(=O)CCNCc1ccc(-c2ccc3ncnc(Nc4ccc(OCc5cccc(F)c5)c(Cl)c4)c3c2)o1 [LAPATINIB] | 45.2 | -50.58 | -34.07 | 33.24 | 122.67 | 142.55 | 272.65 | 346.9 | 425.44 | 12.11 | -8.6 | -57.67 | 172.32 | 83.04 | -81.12 |
| COc1ccc(/C=C2\N=C(c3ccc(Cl)cc3)N(C(=O)c3nc4c(c(C)nn4-c4ccccc4)c(=O)[nH]3)NC2=O)cc1 | 25 | -40.42 | -22.51 | 14.87 | 71.11 | 46.81 | 190.77 | 245.46 | 330.62 | 20.25 | -4.74 | -67.54 | 150.97 | 87.03 | -66.54 |
| Cc1nn(-c2ccccc2)c2nc(C(=O)N3NC(=O)/C(=C/c4ccccc4)N=C3c3ccccc3)[nH]c(=O)c12 | 49.5 | -30.24 | -16.31 | 13.12 | 67.11 | 78.42 | 138.76 | 229.32 | 314.32 | 28.9 | 12.39 | -72.13 | 154.11 | 61.71 | -58.33 |
| Cc1nn(-c2ccccc2)c2nc(CC(=O)N3NC(=O)/C(=C\c4ccccc4)N=C3c3ccc(Cl)cc3)[nH]c(=O)c12 | 80.2 | -28.52 | -17.33 | 0.29 | 55.11 | 68.09 | 117.95 | 175.43 | 264.98 | 34.99 | 34.85 | -46.88 | 191.86 | 40.05 | -45.51 |
| COc1ccc(/C=C2\N=C(c3ccc(C)cc3)N(C(=O)c3nc4c(c(C)nn4-c4ccccc4)c(=O)[nH]3)NC2=O)cc1 | 36.8 | -32.59 | -18.75 | 18.66 | 79.11 | 56.84 | 198.49 | 222.48 | 295.04 | 32.29 | 4.98 | -46.76 | 98.02 | 79.64 | -67.77 |
